167 variants from the RNAGym collection of RNA variant scans (doi:10.1126/science.aae0568) can be followed below.

This sample holds only a part of the variants without activity.

B1: tRNA (parent)
chain: GUUCCGUUGGCGUAAUGGUAACGCGUCUCCCUCCUAAGGAGAAGACUGCGGGUUCGAGUCCCGUACGGAACG

In the data set the parent is B1. Nature of the data set: yeast fitness relative to wild type (ratio to wild type); higher = fitter; tRNA-Arg(CCU), competitive growth, 37 C, YPD. In a few lines: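 A pool of Saccharomyces cerevisiae strains, each with a tRNA-Arg(CCU) gene variant at the native genomic locus, was competed in YPD at 37°C for 24 hours across six parallel replicates. The variants had been chemically synthesised at a 3% per-site mutation rate over 69 sites, and gene amplicons before and after competition were read by 100-nucleotide paired-end sequencing. Darwinian fitness relative to wild type rested on changes in genotype frequencies. Genotypes required ≥ 100 starting reads, and estimates < 0.5 were set to 0.5.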
Regarding C24U C34U A69C, the yeast fitness came out at 0.502.

Regarding C24U C61G, the yeast fitness was 0.598.

For C24U C61U, the yeast fitness was 0.881.

Take C24U C61A: the yeast fitness was 0.612.

Consider G25A G58A, for which the yeast fitness amounted to 0.872.

For G25A G58C, the yeast fitness is 0.901.

Turning to G25A G41C U54G C61U, the yeast fitness was no more than 0.5.

Regarding G25A C29U C49U C61A, the yeast fitness is no more than 0.5.

On to G25A G52A C66U, for which the yeast fitness was 0.637.

Turning to C24U C49G G56C G58A, the yeast fitness stood at 0.57.

Regarding C24U U26G C61G, the yeast fitness is no more than 0.5.

G25A U26A C31U G38A A42G A43U G48C G68C: the yeast fitness is no more than 0.5.

As for C24U C61G C66U A69U, the yeast fitness came out at 0.539.

With C24U C46A C55U G58C, the yeast fitness turned out to be 0.793.

Consider G25A C49U, for which the yeast fitness was found to be 0.991.

On to G25A C49U C55U A57C, for which the yeast fitness is no more than 0.5.

For the variant G25A A36U C49U, the yeast fitness stood at 0.545.

Take G25A C29U A45U: the yeast fitness is 0.69.

Take G25A G51C C66U: the yeast fitness is no more than 0.5.

Regarding C24U C49U U54G G67A, the yeast fitness was no more than 0.5.

For the variant C24U G51A A57U, the yeast fitness was no more than 0.5.

Turning to C24U G25A C30U C46A C55G C60A, the yeast fitness was no more than 0.5.

Regarding C24U G63U, the yeast fitness was 0.627.

On to C24U U32C A36U A37G U54A, for which the yeast fitness is no more than 0.5.

Take C24U G25C C30U A45U C49G A65U: the yeast fitness is no more than 0.5.

For the variant G25A A37U A40C G67A, the yeast fitness is no more than 0.5.

With G25A G50A C55A C66A, the yeast fitness is no more than 0.5.

Take C24U G44A U54G G67A: the yeast fitness is no more than 0.5.

With C24U U26G U35A C62A, the yeast fitness was no more than 0.5.

Take C24U G48U: the yeast fitness stood at 0.783.

As to G25A G41A A70C, the yeast fitness was 0.714.

Turning to C24U G56C, the yeast fitness came to 0.792.

Take C24U G48A C62G A69U: the yeast fitness worked out at 0.606.

Take C24U C46U: the yeast fitness was 0.983.

On to C24U C46G, for which the yeast fitness came out at 1.01.

As for C24U C46A, the yeast fitness was found to be 0.925.

G25A G51A: the yeast fitness turned out to be 0.861.

Turning to G25A C55U A69C, the yeast fitness was found to be 0.639.

For C24U G51C C55U, the yeast fitness is no more than 0.5.

Take G25A G68C: the yeast fitness stood at 0.938.

G25A C33U C62A A70C: the yeast fitness was no more than 0.5.

As for G25A U26C A36G, the yeast fitness stood at 1.07.

G25A G48C: the yeast fitness was determined as 1.14.

As to C24U C34U C46U, the yeast fitness was no more than 0.5.

C24U C34U C46A: the yeast fitness is no more than 0.5.

Turning to G25A A65U, the yeast fitness came to 0.981.

For G25A C60A C61A G63A, the yeast fitness was 0.75.

C24U G44A C55G G56A A57U: the yeast fitness amounted to 0.79.

In the case of C24U U53A C66U A70U, the yeast fitness was no more than 0.5.

Take G25A C31A C62U: the yeast fitness was 0.586.

In the case of G25A G48C G52C C55U, the yeast fitness is no more than 0.5.

As to G25A A40U C61U, the yeast fitness is 0.669.

For the variant C24U U35G A42G G51A, the yeast fitness is no more than 0.5.

G25A G41C A57U: the yeast fitness is 0.649.

In the case of G25A A45G G50C A69C, the yeast fitness was 0.526.

In the case of C24U G25C C61A, the yeast fitness is no more than 0.5.

Turning to G25A C29G A45C C46G, the yeast fitness is no more than 0.5.

As for C24U C66U, the yeast fitness turned out to be 0.794.

As to G25A A42U A43C G44A, the yeast fitness stood at 0.764.

With G25A C31U C55G C61U C62A, the yeast fitness is 0.598.

With C24U U53A C66U, the yeast fitness is 0.55.

For G25A A69C, the yeast fitness was 1.02.

As to C24U C62A, the yeast fitness turned out to be 0.684.

G25A C29A A57C A70G: the yeast fitness is no more than 0.5.

As for G25A A40C C46U C55U, the yeast fitness worked out at 0.672.

For the variant G25A A43G C49U U64C, the yeast fitness was 0.924.

Consider G25A C29A, for which the yeast fitness was found to be 0.609.

For C24U G41C C49A, the yeast fitness turned out to be 0.778.

As to C24U C34U G41A, the yeast fitness was found to be 0.539.

On to C24U U32A C33G C60U A69G, for which the yeast fitness is no more than 0.5.

On to C24U C60G A70C, for which the yeast fitness is 0.562.

In the case of G25A C34A U47C, the yeast fitness was no more than 0.5.

For the variant G25A A45G A65G, the yeast fitness stood at 0.823.

Consider C24U G38C G52C, for which the yeast fitness is no more than 0.5.

In the case of G25A U54G, the yeast fitness was 0.566.

As for G25A U54C, the yeast fitness worked out at 0.87.

Take C24U G52A A57C: the yeast fitness was no more than 0.5.

Regarding G25A A42U, the yeast fitness stood at 0.813.

As to G25A A42G, the yeast fitness came to 0.89.

As to C24U U28C G52C C60G, the yeast fitness amounted to 0.524.

With G25A C29U C31U, the yeast fitness worked out at 0.57.

With G25A C29U C31G, the yeast fitness was no more than 0.5.

Take C24U C46U A70U: the yeast fitness was 0.75.

In the case of G25A U32A C49U U53A, the yeast fitness was no more than 0.5.

In the case of G25A A43C A70G, the yeast fitness was 0.745.

As to G25A C60A, the yeast fitness amounted to 0.66.

Regarding G25A C60G, the yeast fitness was determined as 0.718.

Regarding G25A A43U U54A, the yeast fitness turned out to be 0.565.

For the variant C24U U32C A43U, the yeast fitness was 0.768.

As for C24U U32G A40U A65C, the yeast fitness was no more than 0.5.

Regarding G25A U26A C55G G68C A69G, the yeast fitness was no more than 0.5.

With G25A G38C, the yeast fitness was found to be 0.775.

With G25A U47C, the yeast fitness stood at 0.93.

As to G25A C49U U64C, the yeast fitness turned out to be 0.782.

For the variant G25A C31A A45C G50A A69U, the yeast fitness was no more than 0.5.

As for C24U C49G G56C, the yeast fitness is no more than 0.5.

For C24U G67C G68A, the yeast fitness was 0.587.

On to G25A A42G U59C, for which the yeast fitness is no more than 0.5.

In the case of G25A G58C A69C, the yeast fitness turned out to be 1.01.

G25A C61G: the yeast fitness was 0.679.

As for G25A C61U, the yeast fitness was 0.971.

For G25A C61A, the yeast fitness is 0.595.

Take G25A C31U A37C G68U: the yeast fitness is no more than 0.5.

For the variant C24U U26G A43G, the yeast fitness was determined as 0.727.

G25A C30U C62U: the yeast fitness was 0.583.

On to C24U C34U G56C A57G G68U, for which the yeast fitness was no more than 0.5.

Turning to C24U U26A U28G U54G, the yeast fitness amounted to 0.545.

Take G25A C49U A65U: the yeast fitness turned out to be 0.849.

Consider G25A C46G U53A A65C, for which the yeast fitness is no more than 0.5.

G25A U35A G52A U59C C66A G67A: the yeast fitness is no more than 0.5.

For the variant C24U C34U G58A, the yeast fitness was no more than 0.5.

As to C24U U26A U28G U54G C61U, the yeast fitness is no more than 0.5.

For C24U G56A G67A, the yeast fitness turned out to be 0.731.

Consider C24U U35C G38C, for which the yeast fitness turned out to be 0.677.

On to G25A C34U A43U G56A, for which the yeast fitness is no more than 0.5.

As to G25A G52A A57G G67A, the yeast fitness was no more than 0.5.

On to G25A A37U G41A C62G, for which the yeast fitness was no more than 0.5.

Regarding G25A A37U G56A C66U, the yeast fitness was no more than 0.5.

As for G25A C33A A40G, the yeast fitness is 0.544.

Regarding C24U U35A, the yeast fitness is 0.806.

With C24U U35G C46A, the yeast fitness is no more than 0.5.

C24U U28G C33G C34U A36G A40G A70C: the yeast fitness is no more than 0.5.

In the case of G25A C31A G51C C55G A57U C66U, the yeast fitness is no more than 0.5.

For the variant G25A G50A G63C, the yeast fitness is 0.641.

Regarding C24U U47C G67C, the yeast fitness was determined as 0.688.

As for G25A A42U A43C G44A C49A C55G, the yeast fitness is no more than 0.5.

As to C24U U32G G52C G63A G68C, the yeast fitness was no more than 0.5.

Consider G25A U35A A36U C61U, for which the yeast fitness is no more than 0.5.

Regarding G25A G41C, the yeast fitness turned out to be 0.974.

Regarding C24U C55A U59G A65C, the yeast fitness was no more than 0.5.

On to G25A U28G, for which the yeast fitness was determined as 0.762.

Take G25A U26C C29G C61A: the yeast fitness is no more than 0.5.

Turning to C24U C46G C49A C61U, the yeast fitness is no more than 0.5.

C24U C60A: the yeast fitness was determined as 0.527.

In the case of G25C A36U, the yeast fitness was 0.724.

Regarding G25C A36C, the yeast fitness was 0.718.

For the variant G25C A36G, the yeast fitness was found to be 0.864.

Consider C24U G68A, for which the yeast fitness came out at 0.697.

In the case of G25A U28A A36U A37U A42U, the yeast fitness is no more than 0.5.

C24U U32A G38A A57U: the yeast fitness is no more than 0.5.

Consider G25A C31U A70C, for which the yeast fitness is 0.731.

In the case of C24U C49U U54G, the yeast fitness stood at 0.588.

In the case of C24U U35C A70U, the yeast fitness came out at 0.541.

In the case of C24U U59A U64C, the yeast fitness was no more than 0.5.

For C24U U32C A69U, the yeast fitness stood at 0.818.

Regarding C24U U32G G56A, the yeast fitness was determined as 0.53.

Regarding C24U C46U A65U, the yeast fitness was 0.714.

Regarding G25A C55U U59C A65C, the yeast fitness was no more than 0.5.

For the variant C24U C49U U64A, the yeast fitness was no more than 0.5.

Take G25A U28A A65U: the yeast fitness is 0.697.

On to G25A C30U A43G G52A, for which the yeast fitness came out at 0.701.

For C24U G58C A65U, the yeast fitness turned out to be 0.644.

G25A C27G C29G C46A A65G C66U: the yeast fitness is no more than 0.5.

On to C24U U26A G68A, for which the yeast fitness stood at 0.604.

For C24U U59A C62A A69C, the yeast fitness came out at 0.552.

As for G25A C34A A65U, the yeast fitness came out at 0.616.

For the variant G25A U47C U64C A70C, the yeast fitness amounted to 1.06.

As to C24U C49A, the yeast fitness came to 0.716.

Consider C24U C49U, for which the yeast fitness is 0.969.

For G25A G39C, the yeast fitness is 0.755.

With G25A A40C C46U A69C, the yeast fitness was 0.764.

On to G25A U35C A43G C55U, for which the yeast fitness is no more than 0.5.

With C24U U32G A69C A70U, the yeast fitness was no more than 0.5.

Consider G25A G48A C62G A69U, for which the yeast fitness came to 0.749.

As for C24U C49U A65U, the yeast fitness came to 0.577.

With G25A U64C, the yeast fitness amounted to 0.902.

As to G25A U64A, the yeast fitness amounted to 0.901.
